Measurements taken from ChEMBL document CHEMBL4689842, “EUbOPEN Chemogenomics Library wave 1” (2021).
Values joined by “and” are separate entries in the source; they are usually repeats but may differ in a detail not shown here. Equal entries are not always repeated.

System: Fibroblast
Test: Multiplex assay against human fibroblast
Format: toxicity, cell-based
Outline: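 Tubulin, mitochondrial-mass and membrane-permeability phenotypes are per cents of healthy-nucleus cells. Cells were gated by CellPathfinder machine learning into Hoechst high-intensity objects or normal cells, normal cells into healthy, pyknosed or fragmented nuclei, and pyknosed cells into mitotic or apoptotic. Before that, live cells stained at seeding with Hoechst33342, BioTracker Green Microtubule Cytoskeleton Dye, MitoTracker Red and Annexin V Alexa Fluor 680 were imaged on a CQ1 microscope at 37°C and 5% CO2 after compound addition.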

[1] = 12 h, 1 µM, compound concentration 1 uM, replicate 1
[2] = 12 h, 1 µM, compound concentration 1 uM, replicate 2
[3] = 12 h, 10 µM, compound concentration 10 uM, replicate 1
[4] = 12 h, 10 µM, compound concentration 10 uM, replicate 2
[5] = 24 h, 1 µM, compound concentration 1 uM, replicate 1
[6] = 24 h, 1 µM, compound concentration 1 uM, replicate 2
[7] = 24 h, 10 µM, compound concentration 10 uM, replicate 1
[8] = 24 h, 10 µM, compound concentration 10 uM, replicate 2
[9] = 48 h, 10 µM, compound concentration 10 uM, replicate 1
[10] = 48 h, 10 µM, compound concentration 10 uM, replicate 2

Cl.O=C(c1ccc(Nc2nccc(-c3cc4ccccc4s3)n2)cc1)N1CCC(N2CCCC2)CC1
Population Apoptotic (%) [1]: 84%
Population Fragmented Nuclei (%) [1]: 42%
Population Healthy Nuclei (%) [1]: 48%
Population Hoechst High Intensity Objects (%) [1]: 21%
Population Membrane Permeable-Phenotype (%) [1]: 4%
Population Mitochondria Different-Phenotype (%) [1]: 10%
Population Mitotic Cells (%) [1]: 15%
Population Normal (%) [1]: 78%
Population Pyknosed Nuclei (%) [1]: 9%
Population Tubulin-Different-Phenotype (%) [1]: 14%
Total Cell Count [1]: 260
Population Apoptotic (%) [2]: 55%
Population Fragmented Nuclei (%) [2]: 53%
Population Healthy Nuclei (%) [2]: 32%
Population Hoechst High Intensity Objects (%) [2]: 36%
Population Membrane Permeable-Phenotype (%) [2]: 0%
Population Mitochondria Different-Phenotype (%) [2]: 9%
Population Mitotic Cells (%) [2]: 44%
Population Normal (%) [2]: 63%
Population Pyknosed Nuclei (%) [2]: 13%
Total Cell Count [2]: 102
Population Apoptotic (%) [3]: 73% and 44%
Population Fragmented Nuclei (%) [3]: 31% and 33%
Population Healthy Nuclei (%) [3]: 16% and 12%
Population Hoechst High Intensity Objects (%) [3]: 19% and 12%
Population Mitochondria Different-Phenotype (%) [3]: 26% and 36%
Population Mitotic Cells (%) [3]: 26% and 55%
Population Normal (%) [3]: 80% and 87%
Population Pyknosed Nuclei (%) [3]: 52% and 53%
Population Tubulin-Different-Phenotype (%) [3]: 66% and 53%
Total Cell Count [3]: 115 and 265
Population Apoptotic (%) [4]: 93% and 82%
Population Fragmented Nuclei (%) [4]: 35% and 54%
Population Healthy Nuclei (%) [4]: 7% and 10%
Population Hoechst High Intensity Objects (%) [4]: 21% and 38%
Population Membrane Permeable-Phenotype (%) [4]: 50% and 42%
Population Mitochondria Different-Phenotype (%) [4]: 100% and 57%
Population Mitotic Cells (%) [4]: 6% and 17%
Population Normal (%) [4]: 78% and 61%
Population Pyknosed Nuclei (%) [4]: 57% and 34%
Population Tubulin-Different-Phenotype (%) [4]: 100% and 57%
Total Cell Count [4]: 73 and 108
Population Apoptotic (%) [5]: 76%
Population Fragmented Nuclei (%) [5]: 44%
Population Healthy Nuclei (%) [5]: 47%
Population Hoechst High Intensity Objects (%) [5]: 23%
Population Membrane Permeable-Phenotype (%) [5]: 4%
Population Mitochondria Different-Phenotype (%) [5]: 3%
Population Mitotic Cells (%) [5]: 23%
Population Normal (%) [5]: 76%
Population Pyknosed Nuclei (%) [5]: 8%
Population Tubulin-Different-Phenotype (%) [5]: 10%
Total Cell Count [5]: 340
Population Apoptotic (%) [6]: 0%
Population Fragmented Nuclei (%) [6]: 60%
Population Healthy Nuclei (%) [6]: 34%
Population Hoechst High Intensity Objects (%) [6]: 32%
Population Membrane Permeable-Phenotype (%) [6]: 8%
Population Mitochondria Different-Phenotype (%) [6]: 20%
Population Mitotic Cells (%) [6]: 100%
Population Normal (%) [6]: 67%
Population Pyknosed Nuclei (%) [6]: 5%
Population Tubulin-Different-Phenotype (%) [6]: 32%
Total Cell Count [6]: 108
Population Apoptotic (%) [7]: 71%
Population Fragmented Nuclei (%) [7]: 43% and 48%
Population Hoechst High Intensity Objects (%) [7]: 16% and 20%
Population Membrane Permeable-Phenotype (%) [7]: 33% and 14%
Population Mitochondria Different-Phenotype (%) [7]: 22% and 14%
Population Mitotic Cells (%) [7]: 28%
Population Normal (%) [7]: 83% and 79%
Population Pyknosed Nuclei (%) [7]: 46% and 48%
Population Tubulin-Different-Phenotype (%) [7]: 66% and 71%
Total Cell Count [7]: 112 and 297
Population Apoptotic (%) [8]: 88% and 100%
Population Fragmented Nuclei (%) [8]: 66% and 26%
Population Hoechst High Intensity Objects (%) [8]: 45% and 31%
Population Membrane Permeable-Phenotype (%) [8]: 50% and 100%
Population Mitotic Cells (%) [8]: 11% and 0%
Population Normal (%) [8]: 54% and 68%
Population Pyknosed Nuclei (%) [8]: 29% and 58%
Population Tubulin-Different-Phenotype (%) [8]: 50% and 87%
Total Cell Count [8]: 105 and 76
Population Apoptotic (%) [9]: 91%
Population Fragmented Nuclei (%) [9]: 55%
Population Healthy Nuclei (%) [9]: 24%
Population Hoechst High Intensity Objects (%) [9]: 49%
Population Membrane Permeable-Phenotype (%) [9]: 33%
Population Mitochondria Different-Phenotype (%) [9]: 33%
Population Mitotic Cells (%) [9]: 8%
Population Normal (%) [9]: 50%
Population Pyknosed Nuclei (%) [9]: 19%
Population Tubulin-Different-Phenotype (%) [9]: 66%
Total Cell Count [9]: 120
Population Apoptotic (%) [10]: 50%
Population Fragmented Nuclei (%) [10]: 78%
Population Healthy Nuclei (%) [10]: 17%
Population Hoechst High Intensity Objects (%) [10]: 50%
Population Membrane Permeable-Phenotype (%) [10]: 62%
Population Mitochondria Different-Phenotype (%) [10]: 12%
Population Mitotic Cells (%) [10]: 50%
Population Normal (%) [10]: 49%
Population Pyknosed Nuclei (%) [10]: 4%
Population Tubulin-Different-Phenotype (%) [10]: 62%
Total Cell Count [10]: 93
